Test results taken from ChEMBL document CHEMBL1123096, “Alpha-adrenoreceptor reagents. 3. Synthesis of some 2-substituted 1,4-benzodioxans as selective presynaptic alpha 2-adrenoreceptor antagonists” (J Med Chem, 1985).

How the values were obtained:
[1] = biological target: Adrenergic receptor alpha-2 (Rattus norvegicus) (UniProt P22086+P19328+P22909); test: Presynaptic antagonist activity towards alpha-2 adrenergic receptor.; assay type: functional
How it was run: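 Vas deferens from rat or mouse; the mouse tissue was in Mg-free Krebs at 30 °C under 0.5 g tension, stimulated at 0.1 Hz, 3 ms, 100–140 V, giving a twitch of about 100 mg. […] Standard curves were run before and after the test curve.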

[2] = biological target: Adrenergic receptor alpha-1 (Rattus norvegicus) (UniProt P15823+P23944+P43140); test: post-synaptic antagonist activity towards alpha-1 adrenergic receptor was determined. Concentration giving a dose response to phenylephrine (idazoxan=1) was reported.; assay type: functional
Sequence of Adrenergic receptor alpha-1 (Rattus norvegicus) (P15823 whole entry, looked up): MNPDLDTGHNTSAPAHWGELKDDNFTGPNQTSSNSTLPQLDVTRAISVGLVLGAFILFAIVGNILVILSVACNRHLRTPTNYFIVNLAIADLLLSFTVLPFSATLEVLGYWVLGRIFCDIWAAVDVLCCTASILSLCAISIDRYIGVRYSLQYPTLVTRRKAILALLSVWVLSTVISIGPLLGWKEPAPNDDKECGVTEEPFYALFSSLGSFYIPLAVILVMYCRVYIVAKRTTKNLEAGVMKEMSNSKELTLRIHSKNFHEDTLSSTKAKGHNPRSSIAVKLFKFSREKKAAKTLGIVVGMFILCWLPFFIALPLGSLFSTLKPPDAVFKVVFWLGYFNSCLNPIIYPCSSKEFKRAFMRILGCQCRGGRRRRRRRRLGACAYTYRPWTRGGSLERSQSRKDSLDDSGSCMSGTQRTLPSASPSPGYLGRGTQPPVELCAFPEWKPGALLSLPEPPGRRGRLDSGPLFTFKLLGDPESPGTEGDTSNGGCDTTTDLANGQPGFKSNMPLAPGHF
Sequence of Adrenergic receptor alpha-1 (Rattus norvegicus) (P23944 whole entry, looked up): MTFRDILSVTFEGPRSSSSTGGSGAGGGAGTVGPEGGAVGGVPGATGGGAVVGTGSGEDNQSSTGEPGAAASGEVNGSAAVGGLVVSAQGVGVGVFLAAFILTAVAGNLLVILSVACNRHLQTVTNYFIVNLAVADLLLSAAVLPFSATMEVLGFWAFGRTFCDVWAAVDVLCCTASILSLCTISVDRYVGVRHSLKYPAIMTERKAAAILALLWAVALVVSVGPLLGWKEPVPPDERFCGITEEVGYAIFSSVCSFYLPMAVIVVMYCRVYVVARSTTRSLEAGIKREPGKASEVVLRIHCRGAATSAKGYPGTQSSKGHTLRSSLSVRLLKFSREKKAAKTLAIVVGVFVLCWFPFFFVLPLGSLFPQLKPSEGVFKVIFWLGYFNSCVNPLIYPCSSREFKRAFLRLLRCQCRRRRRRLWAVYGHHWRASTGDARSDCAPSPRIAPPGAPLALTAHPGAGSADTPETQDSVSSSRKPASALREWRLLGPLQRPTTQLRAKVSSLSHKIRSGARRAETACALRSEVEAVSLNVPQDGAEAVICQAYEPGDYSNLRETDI
Sequence of Adrenergic receptor alpha-1 (Rattus norvegicus) (P43140 whole entry, looked up): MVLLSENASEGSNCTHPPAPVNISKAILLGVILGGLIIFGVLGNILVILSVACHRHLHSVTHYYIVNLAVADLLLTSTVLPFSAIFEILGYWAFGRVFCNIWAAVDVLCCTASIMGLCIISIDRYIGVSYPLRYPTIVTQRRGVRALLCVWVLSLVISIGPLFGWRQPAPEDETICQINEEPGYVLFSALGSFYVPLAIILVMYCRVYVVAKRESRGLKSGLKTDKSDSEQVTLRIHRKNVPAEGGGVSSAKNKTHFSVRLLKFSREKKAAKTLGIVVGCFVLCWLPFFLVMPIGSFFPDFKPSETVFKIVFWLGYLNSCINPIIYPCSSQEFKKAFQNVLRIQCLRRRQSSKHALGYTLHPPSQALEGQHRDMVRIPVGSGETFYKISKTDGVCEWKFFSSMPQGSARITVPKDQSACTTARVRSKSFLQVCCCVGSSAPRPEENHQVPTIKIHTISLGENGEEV
How it was run: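 Rat anococcygeus, postsynaptic α1 antagonism. At least five phenylephrine concentration–response curves were run alone, then at least four with the antagonist present.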

[3] = biological target: Adrenergic receptor alpha (Rattus norvegicus) (UniProt P15823+P23944+P43140+P22086+P19328+P22909); test: Selectivity as ratio […] against alpha-2 receptor to that of alpha-1 receptor.; assay type: protein assay

Sequence of Adrenergic receptor alpha-2 (Rattus norvegicus) (P19328 whole entry, looked up): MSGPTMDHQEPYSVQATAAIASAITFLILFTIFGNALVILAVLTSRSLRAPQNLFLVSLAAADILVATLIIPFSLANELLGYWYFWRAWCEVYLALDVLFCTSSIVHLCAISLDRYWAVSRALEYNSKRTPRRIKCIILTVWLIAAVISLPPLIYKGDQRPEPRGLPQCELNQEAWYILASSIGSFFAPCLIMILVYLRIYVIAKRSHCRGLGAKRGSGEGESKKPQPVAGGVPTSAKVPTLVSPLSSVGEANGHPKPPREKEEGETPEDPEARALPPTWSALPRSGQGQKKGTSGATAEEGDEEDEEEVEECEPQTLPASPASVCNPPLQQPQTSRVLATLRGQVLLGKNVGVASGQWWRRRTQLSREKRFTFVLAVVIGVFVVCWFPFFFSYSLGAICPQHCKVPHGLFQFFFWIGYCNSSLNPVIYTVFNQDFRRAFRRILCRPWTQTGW
Sequence of Adrenergic receptor alpha-2 (Rattus norvegicus) (P22086 whole entry, looked up): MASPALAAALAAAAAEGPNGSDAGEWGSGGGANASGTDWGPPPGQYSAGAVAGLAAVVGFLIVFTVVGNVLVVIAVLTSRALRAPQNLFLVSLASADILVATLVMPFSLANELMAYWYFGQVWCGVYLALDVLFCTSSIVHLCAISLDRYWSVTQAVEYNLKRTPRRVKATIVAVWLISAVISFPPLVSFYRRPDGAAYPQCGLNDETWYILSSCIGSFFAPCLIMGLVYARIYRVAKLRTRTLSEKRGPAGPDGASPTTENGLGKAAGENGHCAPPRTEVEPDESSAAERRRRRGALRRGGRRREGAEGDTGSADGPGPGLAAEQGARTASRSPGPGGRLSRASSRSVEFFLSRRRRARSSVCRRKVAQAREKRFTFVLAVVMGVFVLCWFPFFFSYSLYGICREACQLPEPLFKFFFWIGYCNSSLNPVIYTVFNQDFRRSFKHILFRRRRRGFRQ
Sequence of Adrenergic receptor alpha-2 (Rattus norvegicus) (P22909 whole entry, looked up): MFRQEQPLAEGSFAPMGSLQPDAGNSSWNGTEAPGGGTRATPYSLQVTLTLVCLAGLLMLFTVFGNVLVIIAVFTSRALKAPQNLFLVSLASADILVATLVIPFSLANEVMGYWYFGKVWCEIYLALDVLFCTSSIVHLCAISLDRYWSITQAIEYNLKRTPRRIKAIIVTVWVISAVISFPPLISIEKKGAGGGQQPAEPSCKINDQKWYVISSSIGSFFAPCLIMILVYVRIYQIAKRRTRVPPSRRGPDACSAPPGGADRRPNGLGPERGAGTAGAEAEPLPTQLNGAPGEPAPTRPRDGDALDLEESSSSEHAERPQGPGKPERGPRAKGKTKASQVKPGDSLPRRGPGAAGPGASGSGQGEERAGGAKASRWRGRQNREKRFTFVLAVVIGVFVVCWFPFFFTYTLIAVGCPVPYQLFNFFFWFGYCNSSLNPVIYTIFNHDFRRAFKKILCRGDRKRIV

potency relative to idazoxan [1] | Postsynaptic antagonist [2] | Ratio [3] | Structure (SMILES)
0.36 | 1 | 0.36 | Clc1ccccc1COC1(C2=NCCN2)COc2ccccc2O1 (centres undefined)
0.35 | 0.2 | 1.75 | Cc1cccc(OC2(C3=NCCN3)COc3ccccc3O2)c1 (centres undefined)
0.04 | 0.026 | 1.6 | c1ccc(C2(C3=NCCN3)COc3ccccc3O2)cc1 (centres undefined)
0.9 | 1.1 | 0.85 | CCCCCCCC1(C2=NCCN2)COc2ccccc2O1 (centres undefined)
0.24 | 1 | 0.24 | OCCCCOC1(C2=NCCN2)COc2ccccc2O1 (centres undefined)
0.026 | 0.75 | 0.035 | C1=C(C2(C3=NCCN3)COc3ccccc3O2)CCCC1 (centres undefined)
1.4 | 1 | 1.4 | OCCOC1(C2=NCCN2)COc2ccccc2O1 (centres undefined)
0.2 | 1 | 0.2 | COCCOC1(C2=NCCN2)COc2ccccc2O1 (centres undefined)
0.16 | 1 | 0.16 | c1ccc2c(c1)OCC(OC1CCCC1)(C1=NCCN1)O2 (centres undefined)
0.006 | 0.05 | 0.1 | COc1cc2c(cc1OC)OC(OC)(C1=NCCN1)CO2 (centres undefined)
0.34 | 2 | 0.17 | COc1ccc(OC2(C3=NCCN3)COc3ccccc3O2)cc1 (centres undefined)
0.024 | < 0.006 |  | CC(C)C1(C2=NCCN2)COc2ccccc2O1 (centres undefined)
1.2 | 2.1 | 0.57 | C#CCOC1(C2=NCCN2)COc2ccccc2O1 (centres undefined)
0.6 | 4.8 | 0.13 | COc1ccc(COC2(C3=NCCN3)COc3ccccc3O2)cc1 (centres undefined)
1 | 2.46 | 0.4 | Clc1ccc(COC2(C3=NCCN3)COc3ccccc3O2)cc1 (centres undefined)
0.72 | 0.6 | 1.2 | CCCCCOC1(C2=NCCN2)COc2ccccc2O1 (centres undefined)
1 | 0.3 | 3.3 | C=CC1(C2=NCCN2)COc2ccccc2O1 (centres undefined)
1 | 8.8 | 0.14 | c1ccc(CCOC2(C3=NCCN3)COc3ccccc3O2)cc1 (centres undefined)
1.7 | 2.3 | 0.75 | COc1ccccc1COC1(C2=NCCN2)COc2ccccc2O1 (centres undefined)
0.023 | 1 | 0.023 | c1ccc(OC2(C3=NCCN3)COc3ccccc3O2)cc1 (centres undefined)
1.5 | 2.2 | 0.68 | CCCCC1(C2=NCCN2)COc2ccccc2O1 (centres undefined)
0.09 | 1 | 0.09 | COC1(C2=NC(C)CN2)COc2ccccc2O1 (centres undefined)

Structure (SMILES) | potency relative to idazoxan [1] | Postsynaptic antagonist [2] | Ratio [3]
C1=C(C2(C3=NCCN3)COc3ccccc3O2)CCC1 (centres undefined) | 0.15 | 0.09 | 1.7
c1ccc2c(c1)OCC(C1=NCCN1)(C1CCCC1)O2 (centres undefined) | 0.015 | 0.4 | 0.04
CC1Oc2ccccc2OC1C1=NCCN1 (centres undefined) | 0.002 | 0.023 | 0.087
